The target in one experiment is Nucleic Acid. Put plainly: Compound was tested for binding to the bacterial decoding-site RNA target using an RNA fluorescence assay. Format: nucleic-acid assay. The essentials:
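Fluorescence assay on a model decoding-site oligonucleotide, reporting ligand-induced flipping out of adenines A1492 and A1493; binding curve averaged from two titrations and fitted to a single-site model to give IC50.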

Experiment [1] deals with Staphylococcus aureus. The experiment is described as follows: Compound was tested for bacterial translation inhibition (in vitro) using transcription-translation assay. Format: functional. The essentials:
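Coupled in vitro transcription–translation assay; IC50 from dose–response curves averaged over six independent experiments, error bars ±1σ.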

For the next experiment, the system named is Escherichia coli. Put plainly: Antibacterial activity against Escherichia coli (Strain ATCC 25922). It counts as functional.
Experiment [2] deals with Staphylococcus aureus. The experiment is described as follows: Antibacterial activity against Staphylococcus aureus (ATCC-25923). Format: functional.
Experiment [3] can be described thus: Cytotoxic concentration against proliferation of eukaryotic cells. Format: functional.

The results in this text go back to ChEMBL document CHEMBL1147432, “Rational design of azepane-glycoside antibiotics targeting the bacterial ribosome” (Bioorg Med Chem Lett, 2004).

The structures appear in SMILES notation. In brackets after ≈: the same amount, converted by molar mass.

For the molecule `NC[C@H]1O[C@H](O[C@@H]2CCN[C@H](CO)C[C@H]2N)[C@H](N)[C@@H](O)[C@@H]1O`, the values for the IC50 on Nucleic Acid and in the experiment with Staphylococcus aureus [1] were more than 250 µM and 47 µM, respectively. The MIC in the experiment with Escherichia coli and in the experiment on Staphylococcus aureus [2] was more than 64 µg/mL each time.

As for `CN1CC[C@H](N)[C@@H](O[C@H]2O[C@H](CN)[C@@H](O)[C@H](O)[C@H]2N)C[C@@H]1CO`, the values for the IC50 on Nucleic Acid and in the experiment on Staphylococcus aureus [1] were more than 250 µM and 75 µM, respectively. For the same molecule, the minimal inhibitory concentration (MIC) with Escherichia coli and with Staphylococcus aureus [2] was more than 64 µg/mL each time.

For the molecule `NC[C@H]1C[C@H](O[C@H]2O[C@H](CN)[C@@H](O)[C@H](O)[C@H]2N)[C@@H](N)CCN1`, the IC50 (usually the concentration that inhibits the measured activity by half) was more than 250 µM on Nucleic Acid and 170 µM in the experiment on Staphylococcus aureus [1]. The MIC in the experiment on Escherichia coli and against Staphylococcus aureus [2] was more than 64 µg/mL throughout.

In the case of `NC[C@H]1O[C@H](O[C@H]2C[C@@H]3COC(=O)N3CC[C@@H]2N)[C@H](N)[C@@H](O)[C@@H]1O`, the IC50 on Nucleic Acid is more than 250 µM; with Staphylococcus aureus [1], more than 1000 µM. The MIC in the experiment with Escherichia coli and against Staphylococcus aureus [2] was more than 64 µg/mL in each case.

In the case of `NC[C@H]1O[C@H](O[C@@H]2C[C@@H](CO)NCC[C@H]2N)[C@H](N)[C@@H](O)[C@@H]1O`, the values for the 50% inhibitory concentration (IC50) on Nucleic Acid and in the experiment on Staphylococcus aureus [1] were 80 µM and 180 µM, respectively. Besides, the MIC against Escherichia coli and in the experiment on Staphylococcus aureus [2] was more than 64 µg/mL throughout.

Consider `NC[C@H]1O[C@H](O[C@H]2C[C@H](CCl)NCC[C@@H]2N)[C@H](N)[C@@H](O)[C@@H]1O`, for which the 50% inhibitory concentration (IC50) on Nucleic Acid was more than 250 µM; in the experiment with Staphylococcus aureus [1], 82 µM. In addition, the MIC with Escherichia coli and with Staphylococcus aureus [2] was more than 64 µg/mL in each case.

In the case of `N[C@H]1[C@@H](O[C@H]2C[C@H](CO)NCC[C@@H]2N)O[C@H](CO)[C@@H](O)[C@@H]1O`, the IC50 is more than 250 µM at Nucleic Acid and 110 µM in the experiment on Staphylococcus aureus [1]. In addition, the minimum inhibitory concentration (MIC) in the experiment with Escherichia coli and against Staphylococcus aureus [2] was more than 64 µg/mL throughout.

Turning to `NC[C@H]1O[C@H](O[C@H]2CCN[C@@H](CO)C[C@@H]2N)[C@H](N)[C@@H](O)[C@@H]1O`, the IC50 at Nucleic Acid is more than 250 µM; in the experiment with Staphylococcus aureus [1], 370 µM. In addition, the MIC in the experiment with Escherichia coli and against Staphylococcus aureus [2] was more than 64 µg/mL in each case.

`NC[C@H]1O[C@H](O[C@@H]2CCN[C@@H](CO)C[C@H]2N)[C@H](N)[C@@H](O)[C@@H]1O`: the 50% inhibitory concentration (IC50) at Nucleic Acid is more than 250 µM; in the experiment with Staphylococcus aureus [1], 230 µM. In addition, the MIC against Escherichia coli and in the experiment with Staphylococcus aureus [2] was more than 64 µg/mL throughout.

As to `NC[C@H]1O[C@H](O[C@H]2C[C@H](CO)NCC[C@@H]2N)[C@H](N)[C@@H](OCc2ccccc2)[C@@H]1OCc1ccccc1`, the values for the IC50 at Nucleic Acid and with Staphylococcus aureus [1] were more than 250 µM and more than 1000 µM, respectively. Besides, the minimal inhibitory concentration (MIC) in the experiment with Escherichia coli and against Staphylococcus aureus [2] was more than 64 µg/mL in each case.

As for `NC[C@H]1O[C@H](O[C@@H]2C[C@H](CO)NCC[C@H]2N)[C@H](N)[C@@H](O)[C@@H]1O`, the values for the IC50 on Nucleic Acid and in the experiment with Staphylococcus aureus [1] were 12 µM and 6.4 µM, respectively. Moreover, in experiment [3], the CC50 – broadly, the concentration giving 50% cytotoxicity – is more than 320 µM. Moreover, the MIC (as a rule, the least concentration at which growth counts as inhibited) against Escherichia coli is more than 64 µg/mL; in the experiment with Staphylococcus aureus [2] it was 32 µg/mL (≈ 99.9 µM).

On to `NC[C@H]1O[C@H](O[C@H]2C[C@H](CO)NCC[C@@H]2N)[C@H](N)[C@@H](O)[C@@H]1O`, for which the concentration for half-maximal inhibition (IC50) is 11 µM at Nucleic Acid and 5.7 µM in the experiment on Staphylococcus aureus [1]. The same molecule yielded a CC50 in experiment [3] of more than 320 µM. Also, the figures for the minimal inhibitory concentration (MIC) in the experiment with Escherichia coli and in the experiment with Staphylococcus aureus [2] were more than 64 µg/mL and 64 µg/mL (≈ 200 µM), respectively.

Take `NC[C@H]1O[C@H](O[C@H]2CCN[C@H](CO)C[C@@H]2N)[C@H](N)[C@@H](O)[C@@H]1O`: the figures for the half-inhibitory concentration (IC50) on Nucleic Acid and with Staphylococcus aureus [1] were more than 250 µM and 39 µM, respectively. Also, the MIC in the experiment with Escherichia coli and with Staphylococcus aureus [2] was more than 64 µg/mL each time.
